Activity calls are given as the source filed them. No cut-off for these calls is given here.
Tests used:
[1] = AUC in nu/nu mouse at 10 mg/kg, iv by LC-MS analysis; assay type: ADME, organism-based; settings: in vivo
[2] = tested on: A2780; assay: Induction of mitosis in human A2780 cells xenografted in nu/nu mouse assessed as decreased NPM phosphorylation on Thr199 at 60 mg/kg, po administered for 12 to 24 hrs by immunohistochemistry analysis; assay type: functional, organism-based; settings: time lower […], time upper 24.0 hrs
[3] = tested on: SF-539; assay: Antiproliferative activity against human SF-539 cells assessed as inhibition of cell growth incubated for 72 hrs by cell-titer glo assay; assay type: functional, cell-based; settings: SF-539, 72 h
Outline: (§1)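 Cells from ATCC or ECACC, kept in supplier-recommended medium with 1% penicillin-streptomycin at 37°C, 5% CO₂. Seeded at 10,000–30,000/cm² (adherent) or 100,000/mL (nonadherent) in medium with 10% fetal calf serum. Dosed after 24 h in duplicate with serial dilutions. Viable cells read by CellTiter-Glo 72 h later. IC50 from sigmoidal fit. At least two independent experiments.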

[4] = molecular target: Eukaryotic translation initiation factor 2-alpha kinase 3 (Homo sapiens, UniProt Q9NZJ5); assay: Inhibition of PERK (unknown origin) in presence of [gamma-33P]ATP
Chain of Eukaryotic translation initiation factor 2-alpha kinase 3 (Q9NZJ5 whole entry, the tested form may be a part): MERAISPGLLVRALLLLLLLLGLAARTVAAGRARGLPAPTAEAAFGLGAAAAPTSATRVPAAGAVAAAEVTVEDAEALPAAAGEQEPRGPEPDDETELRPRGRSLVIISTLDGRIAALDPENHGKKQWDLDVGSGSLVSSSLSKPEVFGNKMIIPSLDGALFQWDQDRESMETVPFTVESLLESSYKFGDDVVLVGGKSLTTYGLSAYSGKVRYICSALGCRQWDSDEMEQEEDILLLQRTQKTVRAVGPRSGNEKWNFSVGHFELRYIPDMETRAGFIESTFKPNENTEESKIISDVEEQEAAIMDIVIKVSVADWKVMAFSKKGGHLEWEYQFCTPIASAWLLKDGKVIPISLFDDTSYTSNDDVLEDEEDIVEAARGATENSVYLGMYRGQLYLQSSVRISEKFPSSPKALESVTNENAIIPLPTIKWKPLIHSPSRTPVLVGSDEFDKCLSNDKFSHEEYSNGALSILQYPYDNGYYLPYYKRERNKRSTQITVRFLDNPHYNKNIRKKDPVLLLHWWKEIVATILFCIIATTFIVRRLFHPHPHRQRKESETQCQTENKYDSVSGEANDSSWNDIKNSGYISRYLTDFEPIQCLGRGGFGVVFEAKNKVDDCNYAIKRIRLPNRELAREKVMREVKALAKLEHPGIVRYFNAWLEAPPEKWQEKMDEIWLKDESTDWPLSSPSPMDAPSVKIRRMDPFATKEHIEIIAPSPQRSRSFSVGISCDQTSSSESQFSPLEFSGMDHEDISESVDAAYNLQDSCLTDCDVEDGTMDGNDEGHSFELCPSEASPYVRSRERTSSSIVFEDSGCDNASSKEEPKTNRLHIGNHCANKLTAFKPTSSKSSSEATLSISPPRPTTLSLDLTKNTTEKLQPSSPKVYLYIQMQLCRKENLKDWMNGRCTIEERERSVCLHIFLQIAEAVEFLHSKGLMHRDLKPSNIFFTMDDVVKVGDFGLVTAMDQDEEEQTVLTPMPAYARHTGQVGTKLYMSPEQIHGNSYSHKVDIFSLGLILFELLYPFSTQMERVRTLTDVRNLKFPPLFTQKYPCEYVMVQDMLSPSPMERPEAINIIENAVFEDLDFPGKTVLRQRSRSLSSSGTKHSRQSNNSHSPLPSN

[5] = molecular target: Insulin receptor (Homo sapiens, UniProt P06213); assay: Inhibition of N-terminal His6-tagged recombinant human IR (1005 to 1310 residues) expressed in baculovirus infected Sf21 cells assessed as residual activity at 1 uM relative to control
[6] = molecular target: Mitogen-activated protein kinase 11 (Homo sapiens) (UniProt Q15759); assay: Inhibition of N-terminal GST fusion protein corresponding to full-length human SAPK2b expressed in E. coli assessed as residual activity at 1 uM relative to control
Chain of Mitogen-activated protein kinase 11 (Homo sapiens) (Q15759 whole entry, the tested form may be a part): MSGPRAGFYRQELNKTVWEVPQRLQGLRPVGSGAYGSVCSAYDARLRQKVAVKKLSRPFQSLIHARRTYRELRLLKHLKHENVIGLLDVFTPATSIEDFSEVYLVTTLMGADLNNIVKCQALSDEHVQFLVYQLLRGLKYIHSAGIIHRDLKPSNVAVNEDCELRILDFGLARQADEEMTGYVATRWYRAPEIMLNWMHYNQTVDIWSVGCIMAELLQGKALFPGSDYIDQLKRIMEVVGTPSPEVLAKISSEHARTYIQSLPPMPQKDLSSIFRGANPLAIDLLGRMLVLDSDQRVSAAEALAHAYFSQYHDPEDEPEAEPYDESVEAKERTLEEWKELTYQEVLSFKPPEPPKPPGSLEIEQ

[7] = tested on: A549; assay: Antiproliferative activity against human A549 cells assessed as inhibition of cell growth incubated for 72 hrs by cell-titer glo assay; assay type: functional, cell-based; settings: A549, 72 h
Outline: (§2)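 Cells seeded 10,000–30,000/cm² (adherent) or 100,000/mL (suspension) in medium with 10% fetal calf serum; after 24 h treated in duplicate with serial dilutions for 72 h. Viable cells read by CellTiter-Glo luminescence; IC50 from sigmoidal fit; at least two independent experiments.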

[8] = molecular target: Serine/threonine-protein kinase STK11 (Homo sapiens) (UniProt Q15831); assay: Inhibition of N-terminal 6His-tagged recombinant full-length human LKB1 expressed in Sf21 cells assessed as residual activity at 0.1 uM relative to control
Chain of Serine/threonine-protein kinase STK11 (Homo sapiens) (Q15831 whole entry): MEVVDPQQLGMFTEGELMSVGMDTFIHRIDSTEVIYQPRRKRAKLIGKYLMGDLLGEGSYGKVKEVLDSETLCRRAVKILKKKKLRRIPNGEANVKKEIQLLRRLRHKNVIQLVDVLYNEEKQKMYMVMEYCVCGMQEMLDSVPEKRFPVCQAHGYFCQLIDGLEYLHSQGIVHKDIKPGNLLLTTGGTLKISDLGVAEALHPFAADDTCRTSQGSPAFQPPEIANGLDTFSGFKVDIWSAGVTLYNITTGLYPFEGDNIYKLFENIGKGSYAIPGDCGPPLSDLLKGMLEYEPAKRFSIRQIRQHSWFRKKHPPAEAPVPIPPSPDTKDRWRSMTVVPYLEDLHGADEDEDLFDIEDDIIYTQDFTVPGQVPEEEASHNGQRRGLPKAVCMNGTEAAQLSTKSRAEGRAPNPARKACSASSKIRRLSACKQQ

[9] = molecular target: Tyrosine-protein kinase Lyn (Homo sapiens, UniProt P07948); assay: Inhibition of N-terminal his6-tagged recombinant full-length human Lyn expressed in Sf21 cells assessed as residual activity at 1 uM relative to control
Chain of Tyrosine-protein kinase Lyn (P07948 2-512 limits assumed): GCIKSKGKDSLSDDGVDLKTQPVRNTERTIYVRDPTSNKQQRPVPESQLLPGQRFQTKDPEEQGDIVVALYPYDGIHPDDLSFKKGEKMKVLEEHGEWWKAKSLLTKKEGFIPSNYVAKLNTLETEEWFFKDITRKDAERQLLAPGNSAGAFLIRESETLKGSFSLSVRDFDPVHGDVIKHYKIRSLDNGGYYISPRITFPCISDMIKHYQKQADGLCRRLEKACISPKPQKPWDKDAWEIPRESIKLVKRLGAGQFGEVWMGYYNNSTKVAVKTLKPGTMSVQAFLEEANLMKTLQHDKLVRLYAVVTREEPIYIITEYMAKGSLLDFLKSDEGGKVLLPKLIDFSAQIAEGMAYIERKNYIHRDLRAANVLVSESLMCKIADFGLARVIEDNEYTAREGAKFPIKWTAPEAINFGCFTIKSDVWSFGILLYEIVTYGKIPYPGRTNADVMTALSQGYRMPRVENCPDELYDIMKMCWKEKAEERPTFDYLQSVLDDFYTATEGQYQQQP

[10] = tested on: UACC-257; assay: Antiproliferative activity against human UACC-257 cells assessed as inhibition of cell growth incubated for 72 hrs by cell-titer glo assay; assay type: functional, cell-based; settings: UACC-257, 72 h
[11] = tested on: JIMT-1; assay: Antiproliferative activity against human JIMT-1 cells assessed as inhibition of cell growth incubated for 72 hrs by cell-titer glo assay; assay type: functional, cell-based; settings: JIMT-1, 72 h
Outline: (§3)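 Cells seeded at 10,000–30,000/cm² (adherent) or 100,000/mL (nonadherent) in medium with 10% fetal calf serum; after 24 h, treated in duplicate with serial dilutions for 72 h. Viable cell number read by CellTiter-Glo luminescence; IC50 from sigmoidal fit; at least two independent experiments.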

[12] = tested on: NHDF; assay: Cytotoxicity against human NHDF cells assessed as reduction in cell number at 0.5 to 1 uM incubated for 8 hrs followed by compound washout and measured after 24 to 48 hrs by cell titer glow assay; assay type: toxicity, cell-based; settings: dose 0.5-1 µM
[13] = Tmax in male cynomolgus monkey at 5 mg/kg, po by LC-MS analysis; assay type: ADME, organism-based, Macaca fascicularis; settings: in vivo
[14] = tested on: HCC1937; assay: Antiproliferative activity against human HCC1937 cells assessed as inhibition of cell growth incubated for 72 hrs by cell-titer glo assay; assay type: functional, cell-based; settings: HCC1937, 72 h; outline: as §3
[15] = molecular target: 3-phosphoinositide-dependent protein kinase 1 (Homo sapiens) (UniProt O15530); assay: Inhibition of N-terminal His6-tagged recombinant human PDK1 (52 to end residues) expressed in baculovirus infected Sf21 cells assessed as residual activity at 0.1 uM relative to control
Chain of 3-phosphoinositide-dependent protein kinase 1 (Homo sapiens) (O15530 whole entry, looked up): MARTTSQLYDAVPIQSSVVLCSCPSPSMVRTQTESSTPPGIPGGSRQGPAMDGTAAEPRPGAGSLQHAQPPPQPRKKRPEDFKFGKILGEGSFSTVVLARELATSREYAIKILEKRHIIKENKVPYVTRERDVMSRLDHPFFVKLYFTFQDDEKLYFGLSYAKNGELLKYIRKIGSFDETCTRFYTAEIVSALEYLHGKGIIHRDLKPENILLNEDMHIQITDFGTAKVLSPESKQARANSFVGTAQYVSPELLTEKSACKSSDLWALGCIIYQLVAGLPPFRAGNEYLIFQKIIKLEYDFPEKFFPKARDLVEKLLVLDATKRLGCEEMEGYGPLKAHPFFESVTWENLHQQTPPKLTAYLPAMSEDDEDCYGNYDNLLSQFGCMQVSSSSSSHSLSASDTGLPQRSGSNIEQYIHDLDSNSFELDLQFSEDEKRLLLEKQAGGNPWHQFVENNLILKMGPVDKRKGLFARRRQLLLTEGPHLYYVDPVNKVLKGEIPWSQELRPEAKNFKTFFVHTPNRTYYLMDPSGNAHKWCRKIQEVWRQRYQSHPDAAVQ

[16] = Clearance in Beagle dog at 5 mg/kg, iv by LC-MS analysis; assay type: ADME, organism-based, Canis lupus familiaris; settings: in vivo
[17] = molecular target: Ribosomal protein S6 kinase alpha-2 (Homo sapiens) (UniProt Q15349); assay: Inhibition of N-terminal His6-tagged recombinant full-length human Rsk3 expressed in Sf21 cells assessed as residual activity at 1 uM relative to control
Chain of Ribosomal protein S6 kinase alpha-2 (Homo sapiens) (Q15349 whole entry): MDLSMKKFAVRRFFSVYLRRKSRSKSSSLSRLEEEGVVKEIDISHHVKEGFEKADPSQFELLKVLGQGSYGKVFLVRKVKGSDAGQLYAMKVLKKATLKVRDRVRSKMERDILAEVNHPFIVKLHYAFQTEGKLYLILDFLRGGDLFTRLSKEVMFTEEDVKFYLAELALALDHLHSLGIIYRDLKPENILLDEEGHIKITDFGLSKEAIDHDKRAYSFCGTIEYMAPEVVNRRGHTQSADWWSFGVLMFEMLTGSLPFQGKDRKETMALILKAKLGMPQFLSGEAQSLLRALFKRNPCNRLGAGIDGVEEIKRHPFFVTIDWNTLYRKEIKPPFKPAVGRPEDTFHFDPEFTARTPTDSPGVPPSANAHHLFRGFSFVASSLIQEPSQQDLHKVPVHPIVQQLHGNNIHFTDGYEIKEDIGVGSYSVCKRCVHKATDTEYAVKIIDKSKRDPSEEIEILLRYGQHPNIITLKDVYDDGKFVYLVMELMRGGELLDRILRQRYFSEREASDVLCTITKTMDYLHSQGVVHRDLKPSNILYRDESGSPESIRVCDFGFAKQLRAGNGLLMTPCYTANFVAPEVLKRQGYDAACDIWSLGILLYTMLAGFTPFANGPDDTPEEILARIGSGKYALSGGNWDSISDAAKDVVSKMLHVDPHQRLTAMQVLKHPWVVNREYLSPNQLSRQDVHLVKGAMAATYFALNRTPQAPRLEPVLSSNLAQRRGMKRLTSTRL

[18] = tested on: Hs-578T; assay: Antiproliferative activity against human Hs-578T cells assessed as inhibition of cell growth incubated for 72 hrs by cell-titer glo assay; assay type: functional, cell-based; outline: as §3
[19] = tested on: Jurkat; assay: Antiproliferative activity against human Jurkat cells assessed as inhibition of cell growth incubated for 72 hrs by cell-titer glo assay; assay type: functional, cell-based; outline: as §3
[20] = tested on: RO82-W-1; assay: Antiproliferative activity against human RO82-W-1 cells assessed as inhibition of cell growth incubated for 72 hrs by cell-titer glo assay; assay type: functional, cell-based; settings: RO82-W-1, 72 h; outline: as §1
[21] = tested on: ACHN; assay: Antiproliferative activity against human ACHN cells assessed as inhibition of cell growth incubated for 72 hrs by cell-titer glo assay; assay type: functional, cell-based; outline: as §2
[22] = Antiproliferative activity against human M-07e cells assessed as inhibition of cell growth incubated for 72 hrs by cell-titer glo assay; assay type: functional, cell-based; outline: as §3
[23] = tested on: LCLC-97TM1; assay: Antiproliferative activity against human LCLC-97TM1 cells assessed as inhibition of cell growth incubated for 72 hrs by cell-titer glo assay; assay type: functional, cell-based; settings: LCLC-97TM1, 72 h; outline: as §3
[24] = tested on: NCI-H1975; assay: Antiproliferative activity against human NCI-H1975 cells assessed as inhibition of cell growth incubated for 72 hrs by cell-titer glo assay; assay type: functional, cell-based; settings: NCI-H1975, 72 h; outline: as §1
[25] = Cmax in Beagle dog at 5 mg/kg, iv by LC-MS analysis; assay type: ADME, organism-based, Canis lupus familiaris; settings: in vivo
[26] = tested on: A2780; assay: In vivo inhibition of PLK1 in human A2780 cells xenografted in nu/nu mouse assessed as decreased TCTP phosphorylation on Ser46 at 90 to 120 mg/kg, po administered for 6 to 12 hrs by Western blotting analysis; assay type: functional, organism-based; settings: dose lower 90.0 mg/kg, dose upper […], time lower 6.0 hrs
[27] = tested on: A2780; assay: Induction of mitosis in human A2780 cells xenografted in nu/nu mouse assessed as decreased Histone H3 phosphorylation on Ser10 at 60 mg/kg, po administered for 12 to 24 hrs by immunohistochemistry analysis; assay type: functional, organism-based; settings: time lower […], time upper 24.0 hrs
[28] = tested on: A2780; assay: Induction of apoptosis in human A2780 cells assessed as PARP cleavage at 0.02 to 0.2 micromol/L incubated for 24 hrs by Western blotting analysis; assay type: functional, cell-based; settings: dose 0.02-0.2 µmol/L
[29] = tested on: DLD-1; assay: Antiproliferative activity against human DLD-1 cells assessed as inhibition of cell growth incubated for 72 hrs by cell-titer glo assay; assay type: functional, cell-based; settings: DLD-1, 72 h; outline: as §2
[30] = molecular target: RAF proto-oncogene serine/threonine-protein kinase (Homo sapiens) (UniProt P04049); assay: Inhibition of N-terminal GST-tagged recombinant human c-RAF (306 to 648 residues) expressed in Sf9 cells assessed as residual activity at 0.1 uM relative to control
Chain of RAF proto-oncogene serine/threonine-protein kinase (Homo sapiens) (P04049 whole entry, the tested form may be a part): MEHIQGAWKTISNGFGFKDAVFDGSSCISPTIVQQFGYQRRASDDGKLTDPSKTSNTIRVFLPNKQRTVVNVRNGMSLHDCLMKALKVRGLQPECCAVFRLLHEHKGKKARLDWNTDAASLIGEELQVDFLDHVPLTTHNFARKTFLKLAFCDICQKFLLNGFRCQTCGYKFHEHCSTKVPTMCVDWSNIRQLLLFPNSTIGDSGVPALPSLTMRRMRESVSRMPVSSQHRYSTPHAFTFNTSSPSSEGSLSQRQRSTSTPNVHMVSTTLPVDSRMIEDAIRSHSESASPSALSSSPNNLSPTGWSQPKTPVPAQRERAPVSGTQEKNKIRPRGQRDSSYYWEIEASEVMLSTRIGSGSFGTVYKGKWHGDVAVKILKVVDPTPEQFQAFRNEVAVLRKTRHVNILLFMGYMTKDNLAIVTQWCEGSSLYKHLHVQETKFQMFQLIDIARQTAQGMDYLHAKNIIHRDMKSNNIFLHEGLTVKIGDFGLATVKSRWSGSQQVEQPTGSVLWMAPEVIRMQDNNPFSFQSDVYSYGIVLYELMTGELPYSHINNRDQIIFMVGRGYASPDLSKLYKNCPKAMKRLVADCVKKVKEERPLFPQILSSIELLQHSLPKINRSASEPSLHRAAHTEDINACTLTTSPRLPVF

CN1CCN(c2ccc(OC(F)(F)F)c(Nc3ncc4c(n3)-c3c(c(C(N)=O)nn3CCO)CC4)c2)CC1 [ONVANSERTIB]
AUC [1]: 8.6 µM·h | Activity [2]: Active | IC50 [3]: 47 nM | IC50 [4]: > 10000 nM | Activity [5]: 90% | Activity [6]: 146% | IC50 [7]: 175 nM | Activity [8]: 113% | Activity [9]: 198% | IC50 [10]: 441 nM | IC50 [11]: 105 nM | Activity [12]: Toxic | Tmax [13]: 2.7 h | IC50 [14]: 595 nM | Activity [15]: 142% | clearance [16]: 43.8 mL/min/kg | Activity [17]: 84% | IC50 [18]: 251 nM | IC50 [19]: 48 nM | IC50 [20]: 837 nM | IC50 [21]: 429 nM | IC50 [22]: 66 nM | IC50 [23]: 32 nM | IC50 [24]: 398 nM | Cmax [25]: 1700 nM | inhibition [26]: Active | Activity [27]: Active | Activity [28]: Active | IC50 [29]: 329 nM | Activity [30]: 93%
